Data reported in PMC8458982 (The Journal of Biological Chemistry, 2021).

Assays:
mTRPC6 mutant ^mE671C = target: T1, mTRPC6 mutant ^mE671C (Mus musculus, UniProt Q61143, E671C); experiment: whole-cell patch-clamp, mTRPC6 mutant E671C; assay type: cell-based
T1 sequence (Q61143 1-930 E671C): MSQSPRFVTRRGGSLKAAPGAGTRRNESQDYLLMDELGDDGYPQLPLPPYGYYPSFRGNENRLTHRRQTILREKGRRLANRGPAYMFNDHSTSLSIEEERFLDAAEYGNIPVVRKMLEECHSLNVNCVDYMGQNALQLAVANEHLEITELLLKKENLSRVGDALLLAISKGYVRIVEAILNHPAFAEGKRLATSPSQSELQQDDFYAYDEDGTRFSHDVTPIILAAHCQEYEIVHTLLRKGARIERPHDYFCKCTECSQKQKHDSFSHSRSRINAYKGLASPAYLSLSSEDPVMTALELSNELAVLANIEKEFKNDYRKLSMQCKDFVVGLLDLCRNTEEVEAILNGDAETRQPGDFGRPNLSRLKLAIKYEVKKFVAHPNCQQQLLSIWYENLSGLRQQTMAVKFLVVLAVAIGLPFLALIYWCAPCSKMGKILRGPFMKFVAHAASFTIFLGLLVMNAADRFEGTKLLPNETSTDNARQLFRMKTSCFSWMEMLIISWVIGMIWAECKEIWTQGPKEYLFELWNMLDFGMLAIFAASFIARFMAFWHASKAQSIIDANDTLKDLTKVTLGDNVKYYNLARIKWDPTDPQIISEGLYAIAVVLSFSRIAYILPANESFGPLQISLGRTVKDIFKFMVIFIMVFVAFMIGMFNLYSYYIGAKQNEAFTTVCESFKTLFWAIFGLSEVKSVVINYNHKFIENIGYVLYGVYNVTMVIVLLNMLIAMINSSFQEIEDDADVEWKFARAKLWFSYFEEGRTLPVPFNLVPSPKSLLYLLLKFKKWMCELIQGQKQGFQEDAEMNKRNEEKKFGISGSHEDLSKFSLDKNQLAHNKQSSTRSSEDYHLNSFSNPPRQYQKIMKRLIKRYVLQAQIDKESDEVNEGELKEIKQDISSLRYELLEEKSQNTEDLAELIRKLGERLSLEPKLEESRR
Method in brief: (§1)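 Transiently transfected HEK293 cells expressing mouse or human TRPC6 WT, or sequence-verified mouse point mutants, recorded 24–48 h post-transfection. Conventional whole-cell clamp at −60 mV and 23 °C, gap-free; test compound applied by Y-tube. Pipette: CsCl/HEPES/BAPTA, 400 nM free Ca2+, pH 7.2. Bath: NaCl-based, 2 mM CaCl2, pH 7.4. EC50 from Hill fit of concentration–current data. Mutant screen used current ratios (10/5 μM or 3/1 μM). At least 3 transfection batches.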

mTRPC6 mutant ^mN701Q = mTRPC6 mutant ^mN701Q (Mus musculus, UniProt Q61143, N701Q); experiment: whole-cell patch-clamp, mTRPC6 mutant N701Q; assay type: cell-based
Method in brief: as §1

mTRPC6 mutant ^mV709A = mTRPC6 mutant ^mV709A (Mus musculus, UniProt Q61143, V709A); experiment: whole-cell patch-clamp, mTRPC6 mutant V709A; assay type: cell-based
Method in brief: as §1

mTRPC6 mutant ^mR463K = experiment: whole-cell patch-clamp, mTRPC6 mutant R463K; assay type: cell-based, mouse; conditions: ^mR463K (S1 pocket)
Method in brief: as §1

mTRPC6 mutant ^mY657W = experiment: whole-cell patch-clamp, mTRPC6 mutant Y657W; assay type: cell-based, mouse; conditions: ^mY657W (S1 pocket)
Method in brief: as §1

mTRPC6 mutant ^mF674A = mTRPC6 mutant ^mF674A (Mus musculus, UniProt Q61143, F674A); experiment: whole-cell patch-clamp, mTRPC6 mutant F674A; assay type: cell-based; conditions: saturated agonist
Method in brief: as §1

mTRPC6 mutant ^mW679A = mTRPC6 mutant ^mW679A (Mus musculus, UniProt Q61143, W679A); experiment: whole-cell patch-clamp, mTRPC6 mutant W679A; assay type: cell-based; conditions: saturated agonist
Method in brief: as §1

mTRPC6 mutant ^mE700A = mTRPC6 mutant ^mE700A (Mus musculus, UniProt Q61143, E700A); experiment: whole-cell patch-clamp, mTRPC6 mutant E700A; assay type: cell-based; conditions: saturated agonist
Method in brief: as §1

mTRPC6 mutant ^mN701A = mTRPC6 mutant ^mN701A (Mus musculus, UniProt Q61143, N701A); experiment: whole-cell patch-clamp, mTRPC6 mutant N701A; assay type: cell-based; conditions: saturated agonist
Method in brief: as §1

mTRPC6 mutant ^mY704A = mTRPC6 mutant ^mY704A (Mus musculus, UniProt Q61143, Y704A); experiment: whole-cell patch-clamp, mTRPC6 mutant Y704A; assay type: cell-based; conditions: saturated agonist
Method in brief: as §1

hTRPC6 mutant ^hK676R = hTRPC6 mutant ^hK676R (Homo sapiens, UniProt Q9Y210, K676R); experiment: whole-cell patch-clamp, hTRPC6 mutant K676R; assay type: cell-based
hTRPC6 mutant ^hN702Q = hTRPC6 mutant ^hN702Q (Homo sapiens, UniProt Q9Y210, N702Q); experiment: whole-cell patch-clamp, hTRPC6 mutant N702Q; assay type: cell-based
mTRPC6^N701Q = mTRPC6^N701Q (Mus musculus, UniProt Q61143, N701Q); experiment: single-channel outside-out recording, mTRPC6 N701Q; assay type: cell-based; conditions: 100 μM agonist, −60 mV
Method in brief: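 Excised outside-out or inside-out patches (macro-patch or single-channel) from transfected HEK293 cells, 24–48 h post-transfection, 23 °C. Polished borosilicate pipettes of 8–12 MΩ; holding potential −60 mV. Same solutions as whole-cell recordings (CsCl-based internal, 400 nM free Ca2+, pH 7.2; NaCl-based external, pH 7.4). Sampled at 50 kHz, 2 kHz filter, low-pass 300 Hz; unitary current and conductance measured.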

TRPC3/6/7 = conditions: read-out: EC50 (concentration yielding half maximum response); measured by patch-clamp rather than calcium imaging; cited from earlier work

Sequence of mTRPC6 mutant ^mN701Q (Q61143 whole entry N701Q): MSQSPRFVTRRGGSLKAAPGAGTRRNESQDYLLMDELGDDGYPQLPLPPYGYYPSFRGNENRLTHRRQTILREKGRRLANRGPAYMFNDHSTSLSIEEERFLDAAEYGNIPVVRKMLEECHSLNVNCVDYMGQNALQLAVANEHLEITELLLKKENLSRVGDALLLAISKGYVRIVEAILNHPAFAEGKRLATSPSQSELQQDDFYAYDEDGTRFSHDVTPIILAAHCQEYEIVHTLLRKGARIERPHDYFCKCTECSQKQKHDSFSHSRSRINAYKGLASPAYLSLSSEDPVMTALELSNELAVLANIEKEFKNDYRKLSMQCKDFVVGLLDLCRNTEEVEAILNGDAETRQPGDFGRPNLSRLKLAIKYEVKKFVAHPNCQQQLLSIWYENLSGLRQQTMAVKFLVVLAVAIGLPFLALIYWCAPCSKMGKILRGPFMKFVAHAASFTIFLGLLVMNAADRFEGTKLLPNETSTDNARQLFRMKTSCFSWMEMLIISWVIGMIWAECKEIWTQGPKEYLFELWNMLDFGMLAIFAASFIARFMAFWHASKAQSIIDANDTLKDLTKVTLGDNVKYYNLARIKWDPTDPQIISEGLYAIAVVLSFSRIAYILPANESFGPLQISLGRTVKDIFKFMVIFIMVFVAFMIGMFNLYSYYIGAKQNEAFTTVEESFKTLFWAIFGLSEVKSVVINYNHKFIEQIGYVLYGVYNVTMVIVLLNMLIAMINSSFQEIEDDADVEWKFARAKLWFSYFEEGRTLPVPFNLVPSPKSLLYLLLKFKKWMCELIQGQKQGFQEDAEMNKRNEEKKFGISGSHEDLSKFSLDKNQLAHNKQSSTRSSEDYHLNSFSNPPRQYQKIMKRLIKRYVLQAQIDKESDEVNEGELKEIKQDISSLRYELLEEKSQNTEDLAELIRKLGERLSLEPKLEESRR
Sequence of mTRPC6^N701Q (Q61143 whole entry N701Q): as above
Sequence of mTRPC6 mutant ^mW679A (Q61143 whole entry W679A): as the sequence (Q61143 whole entry N701Q) above, with W679A, Q701N counted along it
Sequence of hTRPC6 mutant ^hN702Q (Q9Y210 whole entry N702Q): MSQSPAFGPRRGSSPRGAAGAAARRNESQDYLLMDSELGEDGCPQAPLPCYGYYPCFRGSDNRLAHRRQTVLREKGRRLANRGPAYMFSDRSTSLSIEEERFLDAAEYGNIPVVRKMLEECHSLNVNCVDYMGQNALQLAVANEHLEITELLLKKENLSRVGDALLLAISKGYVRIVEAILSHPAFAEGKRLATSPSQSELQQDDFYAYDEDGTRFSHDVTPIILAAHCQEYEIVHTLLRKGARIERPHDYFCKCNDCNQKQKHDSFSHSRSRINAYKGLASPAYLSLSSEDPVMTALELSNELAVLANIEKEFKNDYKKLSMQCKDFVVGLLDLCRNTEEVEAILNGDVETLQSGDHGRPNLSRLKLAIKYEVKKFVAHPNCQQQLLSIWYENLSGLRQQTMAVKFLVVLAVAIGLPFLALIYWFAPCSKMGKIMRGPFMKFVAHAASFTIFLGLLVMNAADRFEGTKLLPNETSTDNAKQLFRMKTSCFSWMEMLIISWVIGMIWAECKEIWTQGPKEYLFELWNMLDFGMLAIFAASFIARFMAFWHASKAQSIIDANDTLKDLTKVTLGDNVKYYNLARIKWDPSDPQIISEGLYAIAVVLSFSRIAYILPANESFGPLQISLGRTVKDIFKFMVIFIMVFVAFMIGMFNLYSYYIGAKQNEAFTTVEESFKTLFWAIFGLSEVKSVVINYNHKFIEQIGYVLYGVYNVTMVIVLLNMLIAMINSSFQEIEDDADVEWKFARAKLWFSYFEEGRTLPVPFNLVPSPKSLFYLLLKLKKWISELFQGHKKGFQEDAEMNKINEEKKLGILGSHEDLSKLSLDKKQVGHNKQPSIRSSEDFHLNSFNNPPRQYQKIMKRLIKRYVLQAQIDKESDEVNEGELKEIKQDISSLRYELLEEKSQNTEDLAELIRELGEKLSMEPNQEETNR
Sequence of mTRPC6 mutant ^mV709A (Q61143 whole entry V709A): as the sequence (Q61143 whole entry N701Q) above, with Q701N, V709A counted along it
Sequence of mTRPC6 mutant ^mF674A (Q61143 whole entry F674A): as the sequence (Q61143 whole entry N701Q) above, with F674A, Q701N counted along it
Sequence of mTRPC6 mutant ^mE700A (Q61143 whole entry E700A): as the sequence (Q61143 whole entry N701Q) above, with E700A, Q701N counted along it
Sequence of mTRPC6 mutant ^mY704A (Q61143 whole entry Y704A): as the sequence (Q61143 whole entry N701Q) above, with Q701N, Y704A counted along it
Sequence of hTRPC6 mutant ^hK676R (Q9Y210 whole entry K676R): as the sequence (Q9Y210 whole entry N702Q) above, with K676R, Q702N counted along it
Sequence of mTRPC6 mutant ^mN701A (Q61143 whole entry N701A): as the sequence (Q61143 whole entry N701Q) above, with Q701A counted along it

## CCOC(=O)N1CCC(c2cc(O)n3nc(C)c(-c4ccc(F)cc4)c3n2)CC1 [M085, Ethyl 4-(3-(4-fluorophenyl)-7-hydroxy-2-methylpyrazolo[1,5-a]pyrimidin-5-yl)piperidine-1-carboxylate]
mTRPC6 mutant ^mE671C
  EC50: 23.3 ± 6.86 µM
mTRPC6 mutant ^mE671C; ^mE671C (S2 pocket)
  ratio of M085 activation current I10 μM/I5 μM: 4.16 ± 0.87
mTRPC6 mutant ^mE671C; ^mE671C, 100 μM agonist
  Imax (maximal current density): 24.09 ± 4.53 pA/pF
mTRPC6 mutant ^mE671C; mTRPC6^E671C, DTNB 2 mM
  agonist-mediated activation after DTNB treatment: completely inhibited
mTRPC6 mutant ^mE671C; mTRPC6^E671C, after DTNB then DTT 10 mM
  agonist current after DTT removal of TNB moiety: partially “recovered”
mTRPC6 mutant ^mN701Q
  EC50: 55.7 ± 15.2 µM
mTRPC6 mutant ^mN701Q; ^mN701Q, 100 μM agonist
  Imax (maximal current density): 2.11 ± 1.04 pA/pF
mTRPC6 mutant ^mV709A
  EC50: 6.95 ± 2.13 µM
mTRPC6 mutant ^mR463K
  ratio of M085 activation current I10 μM/I5 μM: 1.54 ± 0.17
mTRPC6 mutant ^mY657W
  ratio of M085 activation current I10 μM/I5 μM: 1.68 ± 0.24
mTRPC6 mutant ^mF674A
  agonist-induced current: disappearance
mTRPC6 mutant ^mW679A
  agonist-induced current: disappearance
mTRPC6 mutant ^mE700A
  agonist-induced current: disappearance
mTRPC6 mutant ^mN701A
  agonist-induced current: disappearance
mTRPC6 mutant ^mY704A
  agonist-induced current: disappearance
hTRPC6 mutant ^hK676R
  EC50: 44 ± 5.75 µM
hTRPC6 mutant ^hN702Q
  EC50: 54.5 ± 6.53 µM
mTRPC6^N701Q
  unit current: about 1.1 pA
TRPC3/6/7
  EC50: 4.66 ± 0.03 µM
